# Measurements published in ChEMBL document CHEMBL1240310, “Combinatorial chemistry identifies high-affinity peptidomimetics against alpha4beta1 integrin for in vivo tumor imaging” (Nat Chem Biol, 2006).
# Activity calls are given as the source filed them. No cut-off for these calls is given here.
# Key:
# CHO [1] = test: Binding affinity to human alpha4 Y195A mutant/hamster beta-1 integrin expressed in CHO cells by flow cytometry; type: cell-based
# Summary of the method: (§1)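 CHO cells stably expressing wild-type or single-Ala mutant human α4 paired with endogenous hamster β1. Cells incubated with biotinylated ligand in TBS (1 mM Mn2+), then SA-PE, and read by flow cytometry. Binding normalized to α4 expression measured with mAb B5G10. Mean ± s.d. of triplicates.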
# CHO [2] = test: Binding affinity to human alpha4 P183A mutant/hamster beta-1 integrin expressed in CHO cells by flow cytometry; type: cell-based; summary of the method: as §1
# [3] = target: T1, Integrin alpha-4/beta-1 (Homo sapiens) (UniProt P05556+P13612); test: Binding affinity to alpha4beta1 integrin expressed in peripheral blood lymphocytes; type: cell-based
# Summary of the method: (§2)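 Normal peripheral blood lymphocytes isolated from healthy-donor blood by Ficoll-Paque gradient. Cells (0.5 × 10^6) incubated 1 h at 4 °C with biotinylated ligand (100 nM) in TBS, then SA-PE, and 10,000 cells read by flow cytometry. Mn2+ added for integrin activation where indicated. Activation state checked with anti-β1 LIBS mAb.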
# CHO [4] = test: Binding affinity to human alpha4 Y202A mutant/hamster beta-1 integrin expressed in CHO cells by flow cytometry; type: cell-based; summary of the method: as §1
# CHO [5] = test: Binding affinity to wild type human alpha4hamster beta-1 integrin expressed […] cells by flow cytometry; type: cell-based; summary of the method: as §1
# CHO [6] = test: Binding affinity to human alpha4 N196A mutant/hamster beta-1 integrin expressed in CHO cells by flow cytometry; type: cell-based; summary of the method: as §1
# CHO [7] = test: Binding affinity to human alpha4 T189A mutant/hamster beta-1 integrin expressed in CHO cells by flow cytometry; type: cell-based; summary of the method: as §1
# Mus musculus [8] = test: In vivo inhibition of alpha4beta1 integrin expressed in human Molt-4 cells xenografted into mouse at 60 nmol/kg, iv up to 44 hrs by NIRF imaging; type: functional, organism-based
# Summary of the method: (§3)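 Nude (nu/nu) mice bearing subcutaneous shoulder Molt-4 xenografts (about 5 × 10^6 cells injected; tumors 0.5–1.0 cm). Probe made by complexing biotinylated ligand with SA-Alexa Fluor680 at 5:1 molar ratio, 1 h, 4 °C. Given 60 nmol kg-1 i.v. (n = 3). Imaged under pentobarbital anesthesia (60 mg kg-1 i.p.) at 0–44 h; excitation 625 nm, emission 700 nm, 30 s exposure. Tumor vs normal ROI intensities compared.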
# [9] = target: T1, Integrin alpha-4/beta-1 (Homo sapiens); test: Inhibition of integrin alpha-4-beta-1-mediated Jurkat cell adhesion to VCAM-1 coated surface by BCECF fluorescence analysis; type: cell-based
# [10] = target: T1, Integrin alpha-4/beta-1 (Homo sapiens); test: Binding affinity to alpha4beta1 integrin expressed in peripheral blood lymphocytes in presence of Mn2+; type: cell-based; summary of the method: as §2
# CHO [11] = test: Binding affinity to human alpha4 W188A mutant/hamster beta-1 integrin expressed in CHO cells by flow cytometry; type: cell-based; summary of the method: as §1
# [12] = target: T1, Integrin alpha-4/beta-1 (Homo sapiens); test: Binding affinity to alpha4beta1 integrin expressed in human Reh cells by flow cytometry; type: cell-based
# Summary of the method: (§4)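 Cells (0.5 × 10^6) incubated with biotinylated ligand (100 nM) for 1 h at 4 °C in TBS with 1 mM Mg2+/Mn2+, washed, then stained with SA-PE. Fluorescence of 10,000 cells read by flow cytometry. Integrin-transfected CHO lines as previously described; α4 expression probed with anti-α4 mAb P1H4 plus FITC secondary.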
# CHO [13] = test: Binding affinity to human alpha4 K203A mutant/hamster beta-1 integrin expressed in CHO cells by flow cytometry; type: cell-based; summary of the method: as §1
# CHO [14] = test: Binding affinity to human alpha4 S191A mutant/hamster beta-1 integrin expressed in CHO cells by flow cytometry; type: cell-based; summary of the method: as §1
# [15] = target: Integrin alpha-M/beta-2 (Homo sapiens) (UniProt P05107+P11215); test: Binding affinity to alphaMbeta2 integrin expressed in CHO cells by flow cytometry; type: cell-based; summary of the method: as §4
# [16] = target: T1, Integrin alpha-4/beta-1 (Homo sapiens); test: Binding affinity to alpha4beta1 integrin expressed in CHO cells by flow cytometry; type: cell-based; summary of the method: as §4
# [17] = target: ITGB1-ITGA9 complex (Homo sapiens) (UniProt P05556+Q13797); test: Binding affinity to alpha9beta1 integrin expressed in CHO cells by flow cytometry; type: cell-based; summary of the method: as §4
# CHO [18] = test: Binding affinity to human alpha4 G181A mutant/hamster beta-1 integrin expressed in CHO cells by flow cytometry; type: cell-based; summary of the method: as §1
# CHO [19] = test: Binding affinity to alpha4beta1 integrin G184A mutant expressed in CHO cells by flow cytometry; type: cell-based; summary of the method: as §1
# [20] = target: T1, Integrin alpha-4/beta-1 (Homo sapiens); test: Binding affinity to alpha4beta1 integrin expressed in human K562 cells by flow cytometry; type: cell-based; summary of the method: as §4
# CHO [21] = test: Binding affinity to human alpha4 K201A mutant/hamster beta-1 integrin expressed in CHO cells by flow cytometry; type: cell-based; summary of the method: as §1
# [22] = target: T1, Integrin alpha-4/beta-1 (Homo sapiens); test: Inhibition of integrin alpha-4-beta-1-mediated Jurkat cell adhesion to CS-1 coated surface by BCECF fluorescence analysis
# [23] = target: Integrin alpha2/beta1 (Homo sapiens) (UniProt P05556+P17301); test: Binding affinity to alpha2beta1 integrin expressed in CHO cells by flow cytometry; type: cell-based; summary of the method: as §4
# CHO [24] = test: Binding affinity to human alpha4 N200A mutant/hamster beta-1 integrin expressed in CHO cells by flow cytometry; type: cell-based; summary of the method: as §1
# CHO [25] = test: Binding affinity to human alpha4 S185A mutant/hamster beta-1 integrin expressed in CHO cells by flow cytometry; type: cell-based; summary of the method: as §1
# [26] = target: T1, Integrin alpha-4/beta-1 (Homo sapiens); test: Binding affinity to alpha4beta1 integrin transfected human Molt-4 cells by flow cytometry; type: cell-based; summary of the method: as §4
# [27] = target: ITGA6-ITGB1 complex (Homo sapiens) (UniProt P05556+P23229); test: Binding affinity to alpha6beta1 integrin expressed in CHO cells by flow cytometry; type: cell-based; summary of the method: as §4
# CHO [28] = test: Binding affinity to human alpha4 S186A mutant/hamster beta-1 integrin expressed in CHO cells by flow cytometry; type: cell-based; summary of the method: as §1
# [29] = target: Intercellular adhesion molecule (ICAM-1), Integrin alpha-L/beta-2 (Homo sapiens) (UniProt P20701+P05362+P05107); test: Binding affinity to alphaLbeta2 integrin expressed in CHO cells by flow cytometry; type: cell-based; summary of the method: as §4
# CHO [30] = test: Binding affinity to human alpha4 Y187A mutant/hamster beta-1 integrin expressed in CHO cells by flow cytometry; type: cell-based; summary of the method: as §1
# [31] = target: T1, Integrin alpha-4/beta-1 (Homo sapiens); test: Binding affinity to alpha4beta1 integrin expressed in human HL-60 cells by flow cytometry; type: cell-based; summary of the method: as §4
# CHO [32] = test: Binding affinity to human alpha4 G190A mutant/hamster beta-1 integrin expressed in CHO cells by flow cytometry; type: cell-based; summary of the method: as §1
# Mus musculus [33] = test: In vivo inhibition of alpha4beta1 integrin expressed in human Molt-4 cells xenografted into mouse at 60 nmol/kg, iv up to 24 hrs by NIRF imaging; type: functional, organism-based; summary of the method: as §3
# Sequence of Integrin alpha-M/beta-2 (Homo sapiens) (P05107 23-769 limits assumed, other chains not shown): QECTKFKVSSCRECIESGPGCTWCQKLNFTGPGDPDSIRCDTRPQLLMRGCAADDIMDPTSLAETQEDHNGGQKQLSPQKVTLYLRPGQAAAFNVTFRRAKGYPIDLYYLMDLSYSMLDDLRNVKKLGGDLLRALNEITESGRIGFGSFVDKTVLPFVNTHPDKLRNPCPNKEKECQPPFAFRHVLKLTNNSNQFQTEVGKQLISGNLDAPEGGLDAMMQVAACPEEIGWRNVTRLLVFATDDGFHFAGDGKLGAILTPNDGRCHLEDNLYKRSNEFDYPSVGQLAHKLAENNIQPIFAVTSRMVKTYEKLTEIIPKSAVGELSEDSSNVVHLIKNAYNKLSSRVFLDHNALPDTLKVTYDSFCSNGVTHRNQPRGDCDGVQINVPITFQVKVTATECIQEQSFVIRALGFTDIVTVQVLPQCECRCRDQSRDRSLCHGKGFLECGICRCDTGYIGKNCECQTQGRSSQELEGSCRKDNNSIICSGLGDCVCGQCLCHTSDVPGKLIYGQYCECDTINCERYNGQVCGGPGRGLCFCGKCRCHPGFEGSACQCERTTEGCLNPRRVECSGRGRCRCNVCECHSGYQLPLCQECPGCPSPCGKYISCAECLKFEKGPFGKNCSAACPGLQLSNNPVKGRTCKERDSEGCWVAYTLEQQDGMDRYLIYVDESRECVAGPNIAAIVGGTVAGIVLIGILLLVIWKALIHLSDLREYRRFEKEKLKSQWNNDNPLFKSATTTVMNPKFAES
structure (smiles),measurement,setting,value
Cc1ccccc1NC(=O)Nc1ccc(CC(=O)N[C@@H](CCCCNC(=O)/C=C/c2cccnc2)C(=O)N[C@@H](CCCC(=O)O)C(=O)NC2(C(N)=O)CCCCC2)cc1,Activity,CHO [1],Active
same,Activity,CHO [2],Active
same,Activity,[3],inactive
same,Activity,CHO [4],Active
same,Activity,CHO [5],Active
same,Activity,CHO [6],Active
same,Activity,CHO [7],Active
same,inhibition,Mus musculus [8],Active
same,inhibition,[9],Active
same,Activity,[10],Active
same,Activity,CHO [11],inactive
same,Activity,[12],Active
same,Activity,CHO [13],Active
same,Activity,CHO [14],Active
same,Activity,[15],inactive
same,Activity,[16],Active
same,Activity,[17],inactive
same,Activity,CHO [18],Active
same,Activity,CHO [19],Active
same,Activity,[20],Active
same,Activity,CHO [21],Active
same,inhibition,[22],Active
same,Activity,[23],inactive
same,Activity,CHO [24],Active
same,Activity,CHO [25],Active
same,Activity,[26],Active
same,Activity,[27],inactive
same,Activity,CHO [28],Active
same,Activity,[29],inactive
same,Activity,CHO [30],inactive
same,Activity,[31],Active
same,Activity,CHO [32],inactive
Cc1ccccc1NC(=O)Nc1ccc(CC(=O)N[C@@H](CCCCNC(=O)/C=C/c2cccnc2)C(=O)N[C@@H](CCCC(=O)O)C(=O)NC2(C(=O)NCCOCCOCCNC(=O)CCC(=O)NCCOCCOCCNC(=O)CCC(=O)N[C@@H](CCCCNC(=O)CCCC[C@@H]3SC[C@@H]4NC(=O)N[C@@H]43)C(N)=O)CCCCC2)cc1,inhibition,Mus musculus [33],inactive
